Data set [1] has as its system BXPC-3. Briefly: Cytotoxicity against S100P expressing human BXPC-3 cells assessed as LDH release at 10 uM measured after 24 hrs by LDH assay. In kind it is functional, cell-based. Summed up: (§1)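 1 × 10^5 BxPC-3 (RPMI-1640) or Panc-1 (DMEM high glucose) cells were allowed to adhere for 24 h, then given 10 μM compound. Membrane integrity was measured by LDH release (CytoTox-ONE) every 24 h for up to 3 days, with background OD subtracted.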

Data set [2] relates to BXPC-3. The experiment in a line: Cytotoxicity against S100P expressing human BXPC-3 cells assessed as reduction in cell viability at 10 uM measured after 24 hrs by MTS assay. In kind it is functional, cell-based. An outline of the steps:
(§2)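 1 × 10^5 BxPC-3 (RPMI-1640) or Panc-1 (DMEM high glucose) cells, in medium with 10% FBS, were allowed to adhere for 24 h, then given 10 μM compound. MTS absorbance was read at 492 nm every 24 h. Background was subtracted and values normalized to untreated cells. n = 3 separate experiments.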
(In general: Tetrazolium assays rely on reduction of a dye to a coloured formazan, in cell work by metabolically active cells.)

Data set [3] concerns BXPC-3. The experiment in a line: Antiinvasive activity in S100P expressing human BXPC-3 cells assessed as inhibition of cell invasion at 10 uM incubated for 48 hrs by transwell invasion assay. In kind it is functional, cell-based. An outline of the steps: (§3)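 Matrigel-coated Transwell (PET membrane, 8 μm pores). BxPC-3 (RPMI-1640) or Panc-1 (DMEM) cells were seeded at 2 × 10^5 cells/mL in serum-free medium in the upper chamber, with 10% FBS below as chemoattractant. Cells were given 10 μM compound (0.1% DMSO final) for 48 h at 37 °C, 5% CO2. Invaded cells were Diff-Quik stained and counted in five ×100 fields. Three independent experiments.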

For data set [4], the system named is PANC-1. The experiment in a line: Cytotoxicity against human PANC-1 cells assessed as LDH release at 10 uM measured after 24 hrs by LDH assay. The data set is classed as functional, cell-based. Summed up: as §1
(In general: LDH leaks from cells whose membrane has failed.)

Data set [5] has as its system PANC-1. The experiment in a line: Antiinvasive activity in human PANC-1 cells assessed as inhibition of cell invasion at 10 uM incubated for 48 hrs by transwell invasion assay. In kind it is functional, cell-based. An outline of the steps: as §3
Data set [6] concerns PANC-1. The experiment in a line: Cytotoxicity against human PANC-1 cells assessed as reduction in cell viability at 10 uM measured after 24 hrs by MTS assay. The data set is classed as functional, cell-based. An outline of the steps:
as §2

The nature of data set [7]: Aqueous solubility of the compound in 0.1% DMSO. In kind it is physicochemical. The note with it: buffer.
For the next data set, the species on record is Homo sapiens. Briefly: Inhibition of human recombinant S100P/RAGE interaction incubated for 1 hr and measured by ELISA based binding assay. Summed up:
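His-tagged human S100P, expressed in E. coli BL21 and Ni-NTA purified, was coated at 2 μM in PBS pH 7.4 with 1 mM CaCl2, 10 μM ZnCl2 and 0.5 mM MgCl2 overnight at 37 °C, then blocked with 1% BSA for 2 h. Wells got increasing compound concentrations in triplicate, then human RAGE-Fc for 1 h at 37 °C, anti-human HRP for 1 h, and TMB for 20 min. Read at 450 nm, normalized to S100P+RAGE-Fc; IC50 estimated.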

The nature of data set [8]: Aqueous solubility of the compound in 1% DMSO. In kind it is physicochemical. The note with it: buffer.
Data set [9] deals with PANC-1. The experiment in a line: Antiinvasive activity in human PANC-1 cells assessed as inhibition of cell invasion at 100 to 200 uM incubated for 48 hrs by transwell invasion assay. Particulars: dose 100-200 µM.
For data set [10], the system named is BXPC-3. Briefly: Antiinvasive activity in S100P expressing human BXPC-3 cells assessed as inhibition of cell invasion at 100 to 200 uM incubated for 48 hrs by transwell invasion assay. Particulars: dose 100-200 µM.

Activity calls are given as the source filed them. No cut-off for these calls is given here.

For the compound `COc1ccc(/C=C2/C(=O)NC(=O)N(c3ccc(Cl)c(Cl)c3)C2=O)cc1C(=O)O`, the outcome in the data set on BXPC-3 [1], in the data set with BXPC-3 [2], in the data set on PANC-1 [4], in the data set on PANC-1 [5] and in the data set with PANC-1 [6] was inactive. For the same compound, the outcome with BXPC-3 [3] was Active.

`O=C1C2C3c4ccccc4C(c4ccccc43)C2C(=O)N1c1ccc(F)cc1` (centres undefined): the result in the data set on BXPC-3 [1], in the data set on BXPC-3 [2], in the data set on PANC-1 [4], in the data set with PANC-1 [5] and in the data set on PANC-1 [6] was inactive. Moreover, the result in the data set on BXPC-3 [3] was Active. Further, the solubility entry in data set [7] and in data set [8] was “Soluble” each time. Moreover, the INH in the data set filed under Homo sapiens is 10 nM.

Take `O=C1C2C3c4ccccc4C(c4ccccc43)C2C(=O)N1c1ccccc1` (centres undefined): the result with BXPC-3 [1], with BXPC-3 [2], with PANC-1 [4], with PANC-1 [5] and with PANC-1 [6] was inactive. Also, the result with BXPC-3 [3] was Active. Moreover, the solubility entry in [7] and in [8] was “Soluble” in each case. Besides, the INH in the data set filed under Homo sapiens worked out at 10 nM.

Consider `O=C1C2C3c4ccccc4C(c4ccccc43)C2C(=O)N1c1cccc(F)c1` (centres undefined), for which the result in the data set on BXPC-3 [1], in the data set with BXPC-3 [2], in the data set with PANC-1 [4], with PANC-1 [5] and with PANC-1 [6] was inactive. The result in the data set with BXPC-3 [3] was Active. In addition, the solubility entry in data set [7] and in [8] was “Soluble” throughout. Also, in the data set listed under Homo sapiens, the INH turned out to be 10 nM.

With `O=C(O)c1cccc(N2C(=O)C3C4c5ccccc5C([N+](=O)[O-])(c5ccccc54)C3C2=O)c1` (centres undefined), the result with BXPC-3 [1], in the data set with BXPC-3 [2], in the data set with PANC-1 [4], in the data set with PANC-1 [5] and in the data set on PANC-1 [6] was inactive. Besides, the result in the data set with BXPC-3 [3] was Active. For the same compound, in the data set listed under Homo sapiens, the INH was 10 nM.

With `O=C(O)c1cc(=O)c2c(OCC(O)COc3cccc4oc(C(=O)O)cc(=O)c34)cccc2o1`, the outcome in the data set with PANC-1 [9] and in the data set on BXPC-3 [10] was Active. The outcome in the data set on BXPC-3 [1], in the data set on BXPC-3 [2], with BXPC-3 [3], in the data set with PANC-1 [4], in the data set with PANC-1 [5] and in the data set on PANC-1 [6] was inactive.

On to `O=C(Cc1cc(O)n[nH]1)N/N=C/c1c(Cl)cccc1Cl`, for which the result with BXPC-3 [1], in the data set with BXPC-3 [2], in the data set with PANC-1 [4], with PANC-1 [5] and in the data set on PANC-1 [6] was inactive. In addition, the result with BXPC-3 [3] was Active.

In the case of `O=C(O)c1ccc(N2C(=O)C3C4c5ccccc5C([N+](=O)[O-])(c5ccccc54)C3C2=O)cc1` (centres undefined), the outcome with BXPC-3 [1], with BXPC-3 [2], in the data set with PANC-1 [4], with PANC-1 [5] and with PANC-1 [6] was inactive. For the same compound, the outcome in the data set on BXPC-3 [3] was Active. Besides, the solubility result in [7] and in data set [8] was “Soluble” each time. Moreover, the INH in the data set filed under Homo sapiens is < 10 nM.

Regarding `N#CCCn1cc(C(=O)Nc2ccc(C(=O)O)cc2)c(-c2ccccc2)n1`, the result in the data set with BXPC-3 [1], with BXPC-3 [2], in the data set with PANC-1 [4], with PANC-1 [5] and with PANC-1 [6] was inactive. Besides, the result with BXPC-3 [3] was Active.

Regarding `Cc1ccc(-c2ccc(=O)n(CC(=O)Nc3ccc(-n4cnnn4)cc3)n2)cc1`, the result in the data set on BXPC-3 [1], with BXPC-3 [2], with PANC-1 [4], in the data set with PANC-1 [5] and in the data set on PANC-1 [6] was inactive. The outcome in the data set with BXPC-3 [3] was Active.

Turning to `O=C1C2C3c4ccccc4C([N+](=O)[O-])(c4ccccc43)C2C(=O)N1c1cccc(F)c1` (centres undefined), the result in the data set on BXPC-3 [1], in the data set on BXPC-3 [2], with PANC-1 [4], in the data set on PANC-1 [5] and with PANC-1 [6] was inactive. Also, the result in the data set with BXPC-3 [3] was Active. Also, the solubility result in data set [7] and in [8] was “Soluble” throughout. Moreover, in the data set listed under Homo sapiens, the INH stood at 100 nM.

The record behind these values is ChEMBL document CHEMBL4765393, “Discovery of novel small molecule inhibitors of S100P with in vitro anti-metastatic effects on pancreatic cancer cells” (Eur J Med Chem, 2020).
